Published values pooled from the literature.
pEC50, pIC50, pKd, pKi: −log10 of the molar value.
HLA class I histocompatibility antigen, B alpha chain: HLA class I histocompatibility antigen, B alpha chain (Homo sapiens, UniProt P01889)
PLK1 polo-box: Serine/threonine-protein kinase PLK1, polo-box (PLK1, Homo sapiens, UniProt P53350)
HTR2B: 5-hydroxytryptamine receptor 2B (HTR2B, Homo sapiens, UniProt P41595)
HTR2C: 5-hydroxytryptamine receptor 2C (HTR2C, Homo sapiens, UniProt P28335)

For `CSCC[C@H](NC(=O)[C@H](CO)NC(=O)[C@H](CC(C)C)NC(=O)[C@H](CO)NC(=O)[C@H](Cc1c[nH]cn1)NC(=O)CNC(=O)[C@H](Cc1ccc(O)cc1)NC(=O)[C@H](CC(C)C)NC(=O)[C@@H](N)CCCNC(=N)N)C(=O)O`, the pIC50 was 6.23 (HLA class I histocompatibility antigen, B alpha chain; cell-free assay).
`N#CC(C#N)=Cc1ccc([N+](=O)[O-])c(O)c1` has a pKd of under 4.30 (Casein kinase I isoform delta (CSNK1D, Homo sapiens, UniProt P48730); binding; SPR).
With `CC[C@H](C)[C@H](NC(=O)[C@@H](N)CCCNC(=N)N)C(=O)N[C@@H](Cc1ccc(O)cc1)C(=O)NCC(=O)N1CCC[C@H]1C(=O)N1CCC[C@H]1C(=O)N[C@@H](Cc1c[nH]cn1)C(=O)N[C@@H](CCC(N)=O)C(=O)N[C@@H](Cc1ccccc1)C(=O)O` the pIC50 was 5.64 (HLA class I histocompatibility antigen, B alpha chain; cell-free assay).
`CC(C)CC[C@@H](O)[C@@H](C)[C@H]1CC[C@H]2[C@@H]3CC=C4C[C@@H](O)CC[C@]4(C)[C@H]3CC[C@]12C` gave a pKd of 6.79 (Cholesterol side-chain cleavage enzyme, mitochondrial (CYP11A1, Homo sapiens, UniProt P05108); binding).
`CC[C@H](C)[C@H](NC(=O)[C@@H](N)CCC(=O)O)C(=O)N[C@@H](C)C(=O)N1CCC[C@H]1C(=O)N[C@H](C(=O)N[C@@H](CC(C)C)C(=O)N[C@@H](Cc1c[nH]cn1)C(=O)N[C@@H](CO)C(=O)N[C@H](C(=O)O)[C@@H](C)OP(=O)(O)O)C(C)C` gave a pKd of 7.57 (PLK1 polo-box; binding; MST; pH 8).
With `CC[C@H](C)[C@H](NC(=O)[C@@H](NC(=O)[C@H](CCCCN)NC(=O)[C@H](Cc1c[nH]cn1)NC(=O)[C@H](Cc1ccc(O)cc1)NC(=O)[C@H](CCSC)NC(=O)[C@@H](N)CCCNC(=N)N)C(C)C)C(=O)N[C@H](C(=O)N[C@@H](Cc1ccccc1)C(=O)O)[C@@H](C)O` the pIC50 was 5.76 (HLA class I histocompatibility antigen, B alpha chain; cell-free assay).
`COc1cc2c(cc1OC)-c1c(OC)c(OC)cc3c1[C@H](C2)N(C)CC3` has a pKi of 6.67 (HTR2B; ligand displacement; radioligand).
The pKi of `O=C(O)CC(O)(CC(=O)O)C(=O)O` is reported as 2.39 (Tyrosine-protein phosphatase non-receptor type 5 (PTPN5, Homo sapiens, UniProt P54829); enzyme activity; inhibitor).
The pKi of `CCCCC1CNC2CCc3ccc(OC)cc3C12` (racemic) is reported as 6.77 (HTR2B; ligand displacement; radioligand).
With `CC(C)C[C@H](NC(=O)[C@H](CC(C)C)NC(=O)[C@@H]1CCCN1C(=O)[C@H](C)NC(=O)[C@@H](NC(=O)[C@H](C)N)C(C)C)C(=O)N[C@@H](Cc1c[nH]cn1)C(=O)N[C@@H](CO)C(=O)N[C@H](C(=O)O)[C@@H](C)OP(=O)(O)O` the pKd was 7.33 (PLK1 polo-box; binding; MST; pH 8).
The pKi of `COc1cc2c3c(c1OC)-c1c(cccc1OC)CC3N(C)CC2` (racemic) is reported as 6.22 (HTR2B; ligand displacement; radioligand).
`COc1cc(C(F)(F)F)c(OC)cc1C1CCCNC1` (stereo not shown) has a pEC50 of 7.15 (HTR2C; calcium signal; agonist).
The pIC50 of `CC[C@H](C)[C@H](NC(=O)[C@H](CCCNC(=N)N)NC(=O)[C@H](CC(N)=O)NC(=O)[C@H](Cc1ccccc1)NC(=O)[C@@H](NC(=O)[C@@H](N)Cc1ccc(O)cc1)[C@@H](C)O)C(=O)N[C@@H](Cc1c[nH]cn1)C(=O)N[C@@H](CCC(=O)O)C(=O)N[C@@H](Cc1ccccc1)C(=O)O` is reported as 4.36 (HLA class I histocompatibility antigen, B alpha chain; cell-free assay).
`CCCC(NCCc1cc(OC)c(C#N)cc1OC)c1ccccc1O` (stereo not shown) gave a pEC50 of 5.10 (HTR2C; calcium signal; agonist).
For `CC[C@H](C)[C@H](NC(=O)[C@@H]1CCCN1C(=O)[C@H](Cc1c[nH]cn1)NC(=O)[C@H](CCCCN)NC(=O)[C@H](Cc1ccc(O)cc1)NC(=O)[C@@H](NC(=O)[C@@H](N)Cc1ccc(O)cc1)[C@@H](C)O)C(=O)N[C@@H](Cc1ccc(O)cc1)C(=O)N[C@@H](CC(C)C)C(=O)O`, the pIC50 was 4.75 (HLA class I histocompatibility antigen, B alpha chain; cell-free assay).
The pKi of `COc1cc2c(cc1OC)CN(CCc1ccc(NC(=O)c3cccc4c(=O)c5cccc(OC)c5[nH]c34)cc1)CC2` is reported as 7.03 (HTR2C; cell-free assay).
